Results reported in ChEMBL document CHEMBL1944609, “Niphatenones, glycerol ethers from the sponge Niphates digitalis block androgen receptor transcriptional activity in prostate cancer cells: structure elucidation, synthesis, and biological activity” (J Med Chem, 2012).
Active and inactive are the calls of the source. The rule behind the calls is not given here.

Tests used:
PC-3 = assay: Antiproliferative activity against androgen receptor deficient human PC3 cells at 14 uM after 24 hrs by BrdU incorporation assay; assay type: functional, cell-based
Outline: (§1)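 PC3 cells were seeded for 24 h in phenol red DMEM with 5% FBS and penicillin/streptomycin, then pretreated for 1 h and cultured 24 h. BrdU was added for 2 h, then cells were fixed and incubated with anti-BrdU-POD for 1.5 h; absorbance was read at 570 nm. Data are mean ± SD of three experiments, 6 technical replicates each, analyzed by Student's t test.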

[1] = target: T1, Androgen receptor (Homo sapiens) (UniProt P10275); assay: Antagonist activity at androgen receptor in human LNCAP cells transfected with p6.1-luciferase assessed as inhibition of R1881-induced transcriptional activity at 7 uM pretreated 1 hr prior to R1881 addition measured after 48 hrs by luciferase reporter gene assay; assay type: functional, cell-based
T1 sequence (whole entry): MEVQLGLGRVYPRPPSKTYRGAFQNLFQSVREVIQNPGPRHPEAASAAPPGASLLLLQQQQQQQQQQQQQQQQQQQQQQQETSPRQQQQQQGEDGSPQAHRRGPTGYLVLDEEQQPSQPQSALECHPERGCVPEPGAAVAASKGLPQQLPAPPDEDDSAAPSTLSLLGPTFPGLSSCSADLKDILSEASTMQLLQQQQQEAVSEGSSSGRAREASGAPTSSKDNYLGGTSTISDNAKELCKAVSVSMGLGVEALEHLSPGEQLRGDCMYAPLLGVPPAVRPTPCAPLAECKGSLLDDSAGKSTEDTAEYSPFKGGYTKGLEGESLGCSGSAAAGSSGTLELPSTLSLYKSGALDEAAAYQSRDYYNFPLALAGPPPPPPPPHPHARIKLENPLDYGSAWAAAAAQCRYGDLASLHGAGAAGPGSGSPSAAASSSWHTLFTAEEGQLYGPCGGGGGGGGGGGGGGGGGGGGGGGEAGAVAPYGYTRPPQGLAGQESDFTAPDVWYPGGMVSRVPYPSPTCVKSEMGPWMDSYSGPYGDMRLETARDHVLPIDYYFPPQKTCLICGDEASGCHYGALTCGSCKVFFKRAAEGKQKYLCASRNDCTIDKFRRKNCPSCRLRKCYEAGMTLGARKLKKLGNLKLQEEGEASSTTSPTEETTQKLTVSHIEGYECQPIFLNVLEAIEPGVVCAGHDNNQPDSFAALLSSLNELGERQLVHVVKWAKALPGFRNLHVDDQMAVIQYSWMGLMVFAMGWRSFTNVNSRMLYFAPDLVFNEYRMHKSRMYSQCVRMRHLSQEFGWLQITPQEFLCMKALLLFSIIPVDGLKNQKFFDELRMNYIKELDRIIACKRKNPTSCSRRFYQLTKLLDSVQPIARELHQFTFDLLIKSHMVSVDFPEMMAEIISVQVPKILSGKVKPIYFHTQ
Outline: (§2)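 LNCaP cells were transfected using lipofectin in serum-free, phenol red-free medium with PSA (6.1 kb) luciferase (0.5 μg/well) plus empty vector (1 μg/well) for 24 h. Cells were then given a 1 h compound pretreatment before R1881 was added. After 48 h, luciferase was read and normalized to Bradford protein, expressed as % of the R1881 + DMSO vehicle maximum. Data are mean ± SD of three experiments, each in triplicate.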

LNCaP = assay: Antiproliferative activity against R1881-stimulated human LNCAP cells expressing androgen receptor at 14 uM treated 1 hr before R1881 addition measured after 72 hrs by BrdU incorporation assay; assay type: functional, cell-based
Outline: as §1, with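 “LNCaP” for “PC3”, “red-free RPMI 1640” for “red DMEM”, “0.5%” for “5%”, “before 0.1 nM R1881. After 72 h,” for “and cultured 24 h.”, “test versus R1881.” for “test.”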

[2] = target: T1, Androgen receptor (Homo sapiens); assay: Binding affinity to AF1 region of N-terminus domain androgen receptor at 20 uM after 50 mins by coomassine blue staining based SDS-PAGE analysis
Outline: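 Recombinant AR AF1 (purified by Ni2+-agarose, then size exclusion) at 10 μM was incubated on ice for 50 min with 20 μM alkyne probe in DMSO, or DMSO alone. The reaction was then diluted in half and click-labeled with 10 μM fluorescein azide, 0.1 mM ascorbate and 0.1 mM Cu(II)-TBTA for 30–40 min at RT. Labeling of the AF1 band was read as fluorescence on SDS-PAGE.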

[3] = target: T1, Androgen receptor (Homo sapiens); assay: Antagonist activity at androgen receptor in human LNCAP cells transfected with p6.1-luciferase assessed as inhibition of R1881-induced transcriptional activity at 3.5 uM pretreated 1 hr prior to R1881 addition measured after 48 hrs by luciferase reporter gene assay; assay type: functional, cell-based; outline: as §2

Compound | inhibition [1] | other results
CCCCCCCCCCCCC(=O)/C=C/CCCOC[C@H](O)CO | Active | Activity (PC-3): inactive; Activity (LNCaP): Active
CCCCCCCCCCCCC(=O)/C=C/CCCOC[C@H]1CO1 | Active | –
CCCCCCCCCCCCC(=O)/C=C/CCCOC[C@@H](O)CCl | Active | –
CCCCCCCCCCCCCCCCCC(=O)/C=C/CCCOC[C@H](O)CO | – | inhibition [3]: Active
CC(=O)/C=C/CCCOC[C@H](O)CO | inactive | –
CCCCCCCCCCCCC(=O)/C=C/CCCOC[C@@H](O)CO | 50% | Activity (PC-3): inactive; Activity (LNCaP): Active
CCCCCCCCCCC/C=C/C(=O)CCCCOC[C@H](O)CO | Active | –
CCCCCCCCCCCCC(=O)/C=C/CCCCC[C@H](O)CO | Active | –

More lines, main results first:

inhibition [1] | Compound | other results
inactive | CCCCCCCCCCC/C=C/C(=O)CCCCOC[C@@H](O)CO | –
Active | C#CCOC[C@@H](O)COCCC/C=C/C(=O)CCCCCCCCCCCC | Activity [2]: Active
Active | CCCCCCCCCCCCC(=O)/C=C/CCCOC[C@@H](O)COCCOCCOCCO | –
Active | CCCCCCCCCCCCC(=O)/C=C/CCCOC[C@@H]1COC(C)(C)O1 | –
Active | CCCCCCCCCCCCC(=O)CCCCCOC[C@H](O)CO | –
